From ChEMBL document CHEMBL4834454 (Bioorg Med Chem, 2021)

Tests used:
[1] = target: T1, Cannabinoid receptor 1 (Homo sapiens, UniProt P21554); experiment: Allosteric antagonist activity at human CB1 receptor expressed in CHO-RD-HGA16 cells overexpressing Galpha16 assessed as inhibition of CP55940-stimulated calcium mobilization preincubated for 15 mins followed by agonist addition and measured every 1 sec for 90 secs by Calcium-3 dye based FLIPR assay; assay type: functional, cell-based
[2] = target: T1, Cannabinoid receptor 1; experiment: Agonist activity at human CB1 receptor expressed in CHO-RD-HGA16 cells overexpressing Galpha16 assessed as stimulation of calcium mobilization measured every 1 sec for 90 secs by Calcium-3 dye based FLIPR assay relative to Emax of CP55940; assay type: functional, cell-based; details: time 90.0 sec
Procedure, shortened: (§1)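 Agonist screen. […] They were pretreated with vehicle (BSA/DMSO/EtOH buffer) for 15 min, and a single concentration of test compound was added at 10 s. Fluorescence (485/525 nm) was read for 90 s. RFU is expressed as % of CP55,940 Emax RFU. Line 1 uses hCB1 cells; line 2 uses hCB2 cells.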

[3] = target: T2, Cannabinoid receptor 2 (Homo sapiens, UniProt P34972); experiment: Antagonist activity at human CB2 receptor expressed in CHO-RD-HGA16 cells overexpressing Galpha16 assessed as inhibition of CP55940-stimulated calcium mobilization at 10 uM preincubated for 15 mins followed by agonist addition and measured every 1 sec for 90 secs by Calcium-3 dye based FLIPR assay; assay type: functional, cell-based; details: time 990.0 sec
[4] = target: T2, Cannabinoid receptor 2; experiment: Antagonist activity at human CB2 receptor expressed in CHO-RD-HGA16 cells overexpressing Galpha16 assessed as inhibition of CP55940-stimulated calcium mobilization preincubated for 15 mins followed by agonist addition and measured every 1 sec for 90 secs by Calcium-3 dye based FLIPR assay; assay type: functional, cell-based
[5] = target: T2, Cannabinoid receptor 2; experiment: Agonist activity at human CB2 receptor expressed in CHO-RD-HGA16 cells overexpressing Galpha16 assessed as stimulation of calcium mobilization measured every 1 sec for 90 secs by Calcium-3 dye based FLIPR assay relative to Emax of CP55940; assay type: functional, cell-based; details: time 90.0 sec; procedure, shortened: as §1
[6] = target: T1, Cannabinoid receptor 1; experiment: biochemical
[7] = target: T1, Cannabinoid receptor 1; experiment: Allosteric antagonist activity at N-terminal 3HA-tagged human CB1 receptor expressed in HEK293 cells assessed as reduction in CP55940-stimulated inhibition of forskolin-induced cAMP accumulation measured for 20 mins by BRET assay; assay type: functional, cell-based

T2 sequence (P34972 whole entry): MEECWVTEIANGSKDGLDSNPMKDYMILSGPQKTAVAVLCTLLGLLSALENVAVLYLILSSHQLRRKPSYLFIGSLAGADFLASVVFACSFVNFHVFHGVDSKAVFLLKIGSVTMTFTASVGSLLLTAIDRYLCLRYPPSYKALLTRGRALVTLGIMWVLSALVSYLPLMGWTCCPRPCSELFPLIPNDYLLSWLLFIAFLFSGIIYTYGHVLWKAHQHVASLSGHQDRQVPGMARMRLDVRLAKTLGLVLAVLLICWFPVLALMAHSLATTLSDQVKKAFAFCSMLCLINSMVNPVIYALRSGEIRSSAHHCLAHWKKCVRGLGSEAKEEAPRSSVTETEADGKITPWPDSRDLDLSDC
T1 sequence (P21554 whole entry): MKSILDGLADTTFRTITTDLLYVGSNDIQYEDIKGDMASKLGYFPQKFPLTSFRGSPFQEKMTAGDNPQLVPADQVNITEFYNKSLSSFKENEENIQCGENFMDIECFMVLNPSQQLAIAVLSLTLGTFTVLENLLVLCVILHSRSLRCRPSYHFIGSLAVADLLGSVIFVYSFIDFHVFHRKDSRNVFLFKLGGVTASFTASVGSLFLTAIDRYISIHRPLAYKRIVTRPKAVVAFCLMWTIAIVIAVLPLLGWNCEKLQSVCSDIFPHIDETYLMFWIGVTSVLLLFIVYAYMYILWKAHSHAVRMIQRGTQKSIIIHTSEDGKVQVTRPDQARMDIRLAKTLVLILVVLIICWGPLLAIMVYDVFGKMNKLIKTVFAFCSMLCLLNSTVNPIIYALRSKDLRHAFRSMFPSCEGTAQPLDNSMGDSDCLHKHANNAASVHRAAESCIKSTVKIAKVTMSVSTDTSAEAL

Row | IC50 [1] [µM] | Activity [2] [%] | inhibition [3] [%] | IC50 [4] [µM] | Activity [5] [%] | SMILES | IC50 [6] [µM] | IC50 [7] [µM]
1 | 0.794 | < 30 | < 50 | > 10 | < 10 | O=C(NCCc1ccc(N2CCCC2)cc1)Nc1ccc(Cl)cc1 | 39.8 | 
2 | 3.16 | < 30 | < 50 | > 10 | < 10 | CCN(CC)c1ccc(CCNC(=O)Nc2ccc(Cl)cc2)cc1 |  | 
3 |  | < 30 | < 50 | > 10 | < 10 | O=C(NCCc1cccnc1)Nc1ccc(Cl)cc1 |  | 
4 |  | < 30 | < 50 | > 10 | < 10 | O=C(NCCN1CCCCC1)Nc1ccc(Cl)cc1 |  | 
5 |  | < 30 | < 50 | > 10 | < 10 | O=C(NCCc1ccncc1)Nc1ccc(Cl)cc1 |  | 
6 | 3.98 | < 30 | < 50 | > 10 | < 10 | O=C(NCCCc1ccccc1)Nc1ccc(Cl)cc1 |  | 
7 | 1.58 | < 30 | < 50 | > 10 | < 10 | CC(=O)NCCNC(=O)Nc1ccc(Cl)cc1 |  | 
8 |  | < 30 | < 50 | > 10 | < 10 | CN1CCN(CCNC(=O)Nc2ccc(Cl)cc2)CC1 |  | 
9 |  | < 30 | < 50 | > 10 | < 10 | O=C(NCCN1CCOCC1)Nc1ccc(Cl)cc1 |  | 
10 | 0.794 |  | < 50 | > 10 | < 10 | CCc1c(C(=O)NCCc2ccc(N3CCCCC3)cc2)[nH]c2ccc(Cl)cc12 | 1 | 0.158
11 |  | < 30 | < 50 | > 10 | < 10 | O=C(NCCN1CCCC1)Nc1ccc(Cl)cc1 |  | 
12 |  | < 30 | < 50 | > 10 | < 10 | CC(C)(CNC(=O)Nc1ccc(Cl)cc1)c1ccccc1 |  | 
13 |  | < 30 |  | > 10 | < 10 | O=C(Nc1ccc(Cl)cc1)Nc1cccc(-c2cccc(N3CCCC3)n2)c1 |  | 
14 |  | < 30 | < 50 | > 10 | < 10 | O=C(NCCc1ccsc1)Nc1ccc(Cl)cc1 |  | 
15 |  | < 30 | < 50 | > 10 | < 10 | O=C(NC[C@H]1C[C@@H]1c1ccccc1)Nc1ccc(Cl)cc1 (relative stereo) |  | 
16 | 3.98 | < 30 | < 50 | > 10 | < 10 | O=C(NCCc1ccccn1)Nc1ccc(Cl)cc1 |  | 
17 |  | < 30 | < 50 | > 10 | < 10 | O=C(NCCc1cccs1)Nc1ccc(Cl)cc1 |  | 
18 | 5.01 | < 30 | < 50 | > 10 | < 10 | O=C(NCC1(c2ccccc2)CC1)Nc1ccc(Cl)cc1 |  | 
19 |  | < 30 | < 50 | > 10 | < 10 | O=C(NCc1ccccc1)Nc1ccc(Cl)cc1 |  | 
20 |  | < 30 | < 50 | > 10 | < 10 | O=C(NCC(F)(F)c1ccccc1)Nc1ccc(Cl)cc1 |  | 
21 |  | < 30 | < 50 | > 10 | < 10 | Cc1ccc(CCNC(=O)Nc2ccc(Cl)cc2)o1 |  | 
22 |  | < 30 | < 50 | > 10 | < 10 | O=C(Nc1ccc(Cl)cc1)NC1(Cc2ccccc2)CC1 |  | 

Row | SMILES | IC50 [1] [µM] | Activity [2] [%] | inhibition [3] [%] | IC50 [4] [µM] | Activity [5] [%] | IC50 [6] [µM] | IC50 [7] [µM]
23 | CC(C)(Cc1ccccc1)NC(=O)Nc1ccc(Cl)cc1 |  | < 30 | < 50 | > 10 | < 10 |  | 
24 | O=C(NCCc1ccc(N2CCCCC2)cc1)Nc1ccc(Cl)cc1 | 0.794 |  | < 50 | > 10 | < 10 | 1.26 | 
25 | O=C(NCCc1ccccc1)Nc1ccc(Cl)cc1 | 0.2 |  | < 50 | > 10 | < 10 | 6.31 | 3.16
26 | CN(C)c1ccc(CCNC(=O)Nc2ccc(Cl)cc2)cc1 | 0.251 | < 30 | < 50 | > 10 | < 10 | 15.8 | 2.51
